According to ChEMBL document CHEMBL1124758, “Renin inhibitory peptides. A beta-aspartyl residue as a replacement for the histidyl residue at the P-2 site” (J Med Chem, 1990):

target: T1, Renin (Homo sapiens, UniProt P00797); experiment: Inhibition of human plasma renin at pH 6; type: cell-free
T1 sequence (P00797 whole entry): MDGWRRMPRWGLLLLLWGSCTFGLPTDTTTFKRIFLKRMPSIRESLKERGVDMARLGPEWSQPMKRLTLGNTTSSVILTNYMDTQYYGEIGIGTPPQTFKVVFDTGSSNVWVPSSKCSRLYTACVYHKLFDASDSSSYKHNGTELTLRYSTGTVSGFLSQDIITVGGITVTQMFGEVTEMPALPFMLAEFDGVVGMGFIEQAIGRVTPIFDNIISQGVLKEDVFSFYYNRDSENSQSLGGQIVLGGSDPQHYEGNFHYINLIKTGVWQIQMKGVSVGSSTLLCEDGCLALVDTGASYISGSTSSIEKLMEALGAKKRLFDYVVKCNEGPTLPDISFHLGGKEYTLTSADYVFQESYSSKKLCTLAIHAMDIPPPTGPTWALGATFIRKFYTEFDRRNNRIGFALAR
Outline: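 Human plasma incubated with phenylmethanesulfonyl fluoride and maleate buffer (pH 6.0) plus peptide in 1% Tween 80/water vehicle, 90 min at 37 °C, for angiotensin I generation. Angiotensin I measured by radioimmunoassay kit. Percent inhibition from plasma renin activity versus control tubes. IC50 estimated from semilog plot of three or four peptide concentrations.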

| Structure (SMILES) | IC50 [nM] |
| --- | --- |
| CC[C@@H](C)[C@H](NC(=O)[C@@H](CC(O)[C@H](CC1CCCCC1)NC(=O)[C@@H](CC(=O)O)NC(=O)COc1ccccc1)C(C)C)C(=O)N(C)c1ccccn1 (some centres undefined) | 0.34 |
| CC[C@@H](C)[C@H](NC(=O)[C@@H](CC(O)[C@H](CC(C)C)NC(=O)[C@@H](CC(=O)O)NC(=O)COc1ccccc1)C(C)C)C(=O)N(C)c1ccccn1 (some centres undefined) | 1.9 |
| CC[C@@H](C)[C@H](NC(=O)[C@@H](CC(O)[C@H](CC(C)C)NC(=O)[C@H](Cc1c[nH]cn1)NC(=O)COc1ccccc1)C(C)C)C(=O)N(C)c1ccccn1 (some centres undefined) | 8.5 |
| CC[C@@H](C)[C@H](NC(=O)[C@@H](CC(O)[C@H](CC(C)C)NC(=O)C(C(=O)COc1ccccc1)C(O)C(=O)O)C(C)C)C(=O)N(C)c1ccccn1 (some centres undefined) | 0.7 |
| CC[C@@H](C)[C@H](NC(=O)[C@@H](CC(O)[C@H](CC(C)C)NC(=O)C(C(=O)Cc1ccccc1)C(O)C(=O)O)C(C)C)C(=O)N(C)c1ccccn1 (some centres undefined) | 1.2 |
| CC[C@@H](C)[C@H](NC(=O)[C@@H](CC(O)[C@H](CC1CCCCC1)NC(=O)[C@@H](CC(=O)O)NC(=O)Cc1ccccc1)C(C)C)C(=O)N(C)c1ccccn1 (some centres undefined) | 2 |
| CC[C@@H](C)[C@H](NC(=O)[C@@H](CC(O)[C@H](CC(C)C)NC(=O)[C@H](Cc1c[nH]cn1)NC(=O)Cc1ccccc1)C(C)C)C(=O)N(C)c1ccccn1 (some centres undefined) | 220 |
| CC[C@@H](C)[C@H](NC(=O)[C@@H](CC(O)[C@H](CC(C)C)NC(=O)[C@@H](CC(=O)O)NC(=O)Cc1ccccc1)C(C)C)C(=O)N(C)c1ccccn1 (some centres undefined) | 3.5 |
| CC[C@@H](C)CNC(=O)[C@@H](CC(O)[C@H](CC(C)C)NC(=O)C(C(=O)COc1ccccc1)C(O)C(=O)O)C(C)C (some centres undefined) | 2.2 |
| CC[C@@H](C)CNC(=O)[C@@H](NC(O)[C@@H](CC(=O)[C@H](CC(=O)O)NC(=O)COc1ccccc1)CC1CCCCC1)C(C)C (some centres undefined) | 5.2 |
| CC[C@@H](C)CNC(=O)[C@@H](CC(O)[C@H](CC(C)C)NC(=O)C(C(=O)Cc1ccccc1)C(O)C(=O)O)C(C)C (some centres undefined) | 6 |
| CC[C@@H](C)CNC(=O)[C@@H](CC(O)[C@H](CC(C)C)NC(=O)[C@@H](CC(=O)O)NC(=O)COc1ccccc1)C(C)C (some centres undefined) | 20 |
| CC[C@@H](C)CNC(=O)[C@@H](CC(O)[C@H](CC1CCCCC1)NC(=O)C(C(=O)COc1ccccc1)C(O)C(=O)O)C(C)C (some centres undefined) | 3.6 |
| CC[C@@H](C)[C@H](NC(=O)[C@@H](CC(O)[C@H](CC(C)C)NC(=O)C(CC(=O)O)NC(=O)Cc1ccccc1)C(C)C)C(=O)N(C)c1ccccn1 (stereo in doubt) | 17 |
